This note sets out measurements from PMC11486593 (Biochimica et biophysica acta. General subjects, 2024).

Data set [1] relates to ShhN-induced Gli1 and Ptch1 mRNA in C3H10T1/2 cells. The data set can be described thus: qRT-PCR for Gli1 and Ptch1 in C3H10T1/2 cells, ShhN-mediated induction. Format: cell-based, mouse. Conditions: 5 days; for Decrease of ShhN-mediated induction of Gli1 and Ptch1 compared to ShhN treatment alone: 50 μM compound; for Inhibition of ShhN-induced GLI1 and Ptch1 mRNA: 50 μM for compounds 4, 21 and 24, 10 μM for robotnikinin. A general note: In qPCR the cycle at which signal appears reflects the starting amount.

For data set [2], the system named is SAG-induced Gli1 and Ptch1 mRNA in C3H10T1/2 cells. Briefly: qRT-PCR for Gli1 and Ptch1 in C3H10T1/2 cells, SAG-mediated induction. Format: cell-based, mouse. The settings on record: 5 days, 50 μM for compounds 4, 21 and 24, 10 μM for robotnikinin.
Data set [3] relates to SAG-induced AP activity in C3H10T1/2 cells. The data set can be described thus: C3H10T1/2 cell-based assay, inhibition of SAG-induced alkaline phosphatase. Also noted: species or system murine. Conditions: for Inhibition of SAG-induced AP: C3H10T1/2 cells, SAG at EC50 (100 nM), 5 days; for Cytotoxicity in C3H10T1/2 cells: inferred from lack of effect in the SAG induction assay. An outline of the steps:
(§1)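 C3H10T1/2 murine embryonic fibroblasts, stimulated for 5 days with an agonist at its EC50 (human ShhN N-terminal domain, residues 24–197, at 2 μg/ml; or Smoothened agonist SAG at 100 nM), with or without the test compound in dose response. Alkaline phosphatase activity is measured as the marker of pathway activation. IC50 is obtained by non-linear regression.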

The target in data set [4] is ShhN protein (Homo sapiens, UniProt Q15465). Briefly: Protein thermal shift assay. Format: binding. The settings on record: ShhN 1–2 μM; compounds 1.56 to 50 μM. A digest of the protocol:
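Differential scanning fluorimetry uses human ShhN (residues 24–197, 1–2 μM final) mixed with the kit's thermal shift buffer and dye, held on ice, with or without the test compound at 1.56–50 μM. Melt runs at a continuous ramp of […] from 25°C to 97.5°C. ΔTm is the difference in transition midpoint with versus without compound.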

Data set [5] deals with ShhN/heparin binding (Homo sapiens, UniProt Q15465). Briefly: Solid-phase ShhN/heparin binding assay. The settings on record: for ShhN/flu-heparin binding IC50 of known compounds: compounds known to bind Shh, heparin binding domains or heparin, Fig. 3B.
ShhN/heparin binding, sequence (Q15465 24-197): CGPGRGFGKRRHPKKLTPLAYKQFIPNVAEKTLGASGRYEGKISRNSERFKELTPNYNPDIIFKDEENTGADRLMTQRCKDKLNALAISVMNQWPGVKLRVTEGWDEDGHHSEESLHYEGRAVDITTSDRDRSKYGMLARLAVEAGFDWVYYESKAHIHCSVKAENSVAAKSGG
Data set [6] relates to ShhN-induced AP activity in C3H10T1/2 cells. The data set can be described thus: C3H10T1/2 cell-based assay, inhibition of ShhN-induced alkaline phosphatase. Also noted: species or system murine. The settings on record: dose response, 5 days. A digest of the protocol: as §1
The subject of data set [7] is C3H10T1/2 cells. The data set can be described thus: Induction of AP activity in C3H10T1/2 cells by agonists. Format: cell-based, murine. Conditions: read-out: EC50 for induction of AP activity, 5 days. An outline of the steps: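 C3H10T1/2 murine embryonic fibroblasts are cultured for 24 h, then exposed to varying concentrations of ShhN protein or SAG for 5 days. Alkaline phosphatase induction is read as the activation marker, and EC50 is fitted by non-linear regression. A ShhN dose-response curve is run on every plate as an internal control.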

SMILES strings stand for the structures.

For orientation: IC50 means the concentration needed to halve the response being measured. A high value points to weaker potency. As a reminder, the EC50 is the concentration at which the effect is half-maximal.

ShhN protein, sequence (Q15465 24-197): as above

For the compound `CCc1ccc(C2=C/C(=C/c3ccco3)C(=O)O2)cc1` [Compound 4, (3Z)-5-(4-Ethylphenyl)-3-(furan-2-ylmethylidene) furan-2-one], in data set [1], the “Decrease of ShhN-mediated induction of Gli1 and Ptch1 compared to ShhN treatment alone” value is 6–7 fold; the “Inhibition of ShhN-induced GLI1 and Ptch1 mRNA” value is listed as “significantly blocked”. In addition, the “Inhibition of SAG-induced GLI1 and Ptch1 mRNA” value in data set [2] is reported as “did not decrease”. Also, in data set [3], the “Inhibition of SAG-induced AP” value is reported as “not SAG induction of AP” and the “Cytotoxicity in C3H10T1/2 cells” value is “not cytotoxic”. Besides, the “Tm shift (ΔTm) on binding to ShhN” value in data set [4] was 1.58 °C.
In data set [5], `O=C1NC(=S)N(c2ccc(F)cc2)C(=O)C1=Cc1ccco1` [Compound 7, 1-(4-Fluoro-phenyl)-5-furan-2-ylmethylene-2-thioxo-dihydro-pyrimidine-4,6-dione] displayed an IC50 of 17.5 µM.
Turning to `O=C(NCCNC1CCCC1)c1cccs1` [Compound 24, N-[2-(Cyclopentylamino)ethyl] thiophene-2-carboxamide], in data set [1], the “Decrease of ShhN-mediated induction of Gli1 and Ptch1 compared to ShhN treatment alone” value was 6–7 fold; the “Inhibition of ShhN-induced GLI1 and Ptch1 mRNA” value is “significantly blocked”. Also, the “Inhibition of SAG-induced GLI1 and Ptch1 mRNA” value in data set [2] was “did not decrease”. Moreover, in data set [3], the “Inhibition of SAG-induced AP” value is reported as “not SAG induction of AP” and the “Cytotoxicity in C3H10T1/2 cells” value is “not cytotoxic”. Further, the “Tm shift (ΔTm) on binding to ShhN” value in data set [4] amounted to 0.85 °C.
As for `O=C(C[C@@H]1C/C=C/CCC(=O)O[C@H](c2ccccc2)CNC1=O)NCc1ccc(Cl)cc1` [Robotnikinin, reference compound], in data set [5], the “ShhN/flu-heparin binding IC50 of known compounds” value is “did not block binding”. Moreover, the “Inhibition of ShhN-induced GLI1 and Ptch1 mRNA” value in data set [1] was “blocked”. Further, the “Inhibition of SAG-induced GLI1 and Ptch1 mRNA” value in data set [2] was “did not block”. In data set [6], the “Block of ShhN-mediated AP induction” value is “able to block ShhN-”. In data set [3], the “Inhibition of SAG-induced AP” value is “not SAG-mediated AP induction”. The “Tm shift (ΔTm) on binding to ShhN” value in data set [4] came out at 0.85 °C.
Turning to `CNC1CCC(N(Cc2cccc(-c3ccncc3)c2)C(=O)c2sc3ccccc3c2Cl)CC1` (centres unmarked) [SAG], in data set [7], the EC50 is 100 nM.
`Cc1ccc(C(=O)Nc2ccc(S(=O)(=O)O)c3cc(S(=O)(=O)O)cc(S(=O)(=O)O)c23)cc1NC(=O)c1cccc(NC(=O)Nc2cccc(C(=O)Nc3cc(C(=O)Nc4ccc(S(=O)(=O)O)c5cc(S(=O)(=O)O)cc(S(=O)(=O)O)c45)ccc3C)c2)c1` [Suramin, reference compound]: the “Block of ShhN-mediated AP induction” value in data set [6] is “blocked”. Besides, the “Tm shift (ΔTm) on binding to ShhN” value in data set [4] came out at 0.73 °C.
For the compound `Cc1cc(N)c2cc(NC(=O)Nc3ccc4nc(C)cc(N)c4c3)ccc2n1` [surfen, Surfen], the “ShhN/flu-heparin binding IC50 of known compounds” value in data set [5] was “did not block binding”.
